Tests used:
[1] = target: AChE (Electrophorus electricus, UniProt O42275); assay: AChE inhibitory assay; format: biochemical, Electroporus electricus
[2] = target: BuChE (Bos taurus, UniProt P32749); assay: BuChE inhibitory assay; format: biochemical, bovine
[3] = Neurotoxicity assay, cell viability by Neutral Red method; format: cell-based, human; settings: human, SH-SY5Y neuroblastoma cells
How it was run: (§1)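 SH-SY5Y cells (passages 18–23) in DMEM with 5% FBS were seeded at 2×10^4 cells/well and grown 24 h at 37 °C, 5% CO2. Test compound came from a 1×10−2 M DMSO stock, freshly diluted in medium, and was applied for 24 h. Controls were medium alone and 120 mM K+ (death). Cells were PBS-washed, given neutral red for 3 h at 37 °C, extracted 20 min with acidified ethanol, and read at A540.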

[4] = system: human neuroblastoma SH‐SY5Y cells; assay: as above; format: cell-based; settings: SH‐SY5Y cells
How it was run: as §1

Sequence of BuChE (P32749 29-602): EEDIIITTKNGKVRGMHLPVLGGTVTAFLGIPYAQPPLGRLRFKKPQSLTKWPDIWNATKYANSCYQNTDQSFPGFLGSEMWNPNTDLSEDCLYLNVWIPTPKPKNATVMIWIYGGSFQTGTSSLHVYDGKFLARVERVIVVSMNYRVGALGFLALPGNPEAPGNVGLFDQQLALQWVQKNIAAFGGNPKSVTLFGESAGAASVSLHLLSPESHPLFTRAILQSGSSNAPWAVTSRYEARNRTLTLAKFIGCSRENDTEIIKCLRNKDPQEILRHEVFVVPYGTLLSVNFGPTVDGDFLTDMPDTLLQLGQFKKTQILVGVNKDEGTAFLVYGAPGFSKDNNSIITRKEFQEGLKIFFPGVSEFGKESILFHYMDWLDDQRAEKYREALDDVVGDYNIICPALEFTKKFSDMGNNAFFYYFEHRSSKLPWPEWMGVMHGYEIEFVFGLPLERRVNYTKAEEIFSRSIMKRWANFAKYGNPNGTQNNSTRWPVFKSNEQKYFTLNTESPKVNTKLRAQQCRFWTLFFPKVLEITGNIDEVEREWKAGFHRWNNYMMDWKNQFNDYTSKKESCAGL
Sequence of AChE (O42275 24-633): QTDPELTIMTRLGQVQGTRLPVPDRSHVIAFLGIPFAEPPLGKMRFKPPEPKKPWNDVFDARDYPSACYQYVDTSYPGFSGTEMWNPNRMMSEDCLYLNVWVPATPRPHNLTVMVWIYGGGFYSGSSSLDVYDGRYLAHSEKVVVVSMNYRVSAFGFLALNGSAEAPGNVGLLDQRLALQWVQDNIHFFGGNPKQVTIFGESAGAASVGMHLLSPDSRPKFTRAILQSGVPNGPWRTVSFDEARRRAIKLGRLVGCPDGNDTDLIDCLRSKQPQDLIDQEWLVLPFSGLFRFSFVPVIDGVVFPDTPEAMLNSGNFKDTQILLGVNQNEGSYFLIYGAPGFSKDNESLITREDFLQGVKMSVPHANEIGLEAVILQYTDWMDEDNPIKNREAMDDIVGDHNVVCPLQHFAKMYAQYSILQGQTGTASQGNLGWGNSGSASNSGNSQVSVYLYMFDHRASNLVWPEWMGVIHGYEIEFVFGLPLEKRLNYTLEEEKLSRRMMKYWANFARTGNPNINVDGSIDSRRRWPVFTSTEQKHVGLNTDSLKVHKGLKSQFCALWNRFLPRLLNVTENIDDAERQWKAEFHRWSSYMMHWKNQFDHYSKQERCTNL

SMILES | IC50 [1] [µM] | IC50 [2] [µM] | IC50 at 24 h [3] [µM] | viability at 24 h, 10 µM [3] [%] | viability at 24 h, 1 mM [3] [%] | Cytotoxicity (in words) [4]
O=CNC1CC(c2ccccc2)Nc2c1ccc1cccnc21 (stereo not drawn) [4 a, N‐(2‐phenyl‐1,2,3,4‐tetrahydro‐1,10‐phenanthroline‐4‐yl) formamide] | > 500 |  |  |  |  | 
O=CNC1CC(c2ccccn2)Nc2c1ccc1cccnc21 (stereo not drawn) [4 b, N‐(2‐(pyridin‐2‐yl)‐1,2,3,4‐tetrahydro‐1,10‐phenanthroline‐4‐yl) formamide] | 143.66 ± 0.02 | 152.99 ± 0.01 |  |  |  | 
O=CNC1CC(c2cccnc2)Nc2c1ccc1cccnc21 (stereo not drawn) [4 c, N‐(2‐(pyridin‐3‐yl)‐1,2,3,4‐tetrahydro‐1,10‐phenanthroline‐4‐yl) formamide] | 140.2 ± 0.02 |  |  |  |  | 
O=CNC1CC(c2ccncc2)Nc2c1ccc1cccnc21 (stereo not drawn) [4 d, N‐(2‐(pyridin‐4‐yl)1,2,3,4‐tetrahydro‐1,10‐phenanthroline‐4‐yl) formamide] | 63.63 ± 0.01 | 138.63 ± 0.01 | 5500 | 132 ± 25.6 | 102 ± 18.9 | non‐cytoxicity
COc1ccc(C2CC(NC=O)c3ccc4cccnc4c3N2)cc1 (stereo not drawn) [4 e, N‐(2‐(4‐methoxyphenyl)‐1,2,3,4‐tetrahydro‐1,10‐phenanthroline‐4‐yl) formamide] | 362.11 ± 0.03 |  | 3700 | 119 ± 6.4 | 78.5 ± 12.5 | 
O=CNC1CC(c2ccc([N+](=O)[O-])cc2)Nc2c1ccc1cccnc21 (stereo not drawn) [4 g, N‐(2‐(4‐nitrophenyl)‐1,2,3,4‐tetrahydro‐1,10‐phenanthroline‐4‐yl) formamide] | 96.52 ± 0.01 |  | 300 | 116 ± 5 | 21.9 ± 3.9 | non‐cytoxicity
Nc1cccc2cccnc12 [8‐amino‐quinoline, reference compound] | 171.56 ± 0.01 | 195.08 ± 0.02 |  |  |  | 
